Rows were chosen to be rich in hits. Some 3.7% of all compounds tested hit in one or more screens of this group.
KCNQ1 block – inhibitors of human KCNQ1 channel, primary screen, cell-based, thallium flux, high-throughput | Potassium voltage-gated channel subfamily KQT member 1 (Homo sapiens), P51787 | CHO-K1 KCNQ1, FluxOR thallium flux fluorescence; hits give high values | B-score at 10 µM | 310,000 tested, 1.3% active;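 active = compounds whose thallium flux B-score, printed positive for inhibition, exceeds three library SD while starting fluorescence stays within three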;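 note: channel opened by potassium depolarization with thallium stimulus after 20 min compound exposure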
hERG protect – hERG rescue from dofetilide block, primary screen, cell-based, CHO-hERG, FluxOR thallium flux, dofetilide IC70 | activation (rescue from dofetilide block), less the hit threshold, % at 10 µM | dofetilide IC70 present | 310,000 tested, 0.51% active | AID 1511, 2009;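 active = activation above the mean of controls blocked by dofetilide plus 5 SD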;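 note: thallium influx through hERG after potassium depolarization seen as dye fluorescence rise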
KCNQ1 act – potentiators or activators of KCNQ1 channel, primary screen, cell-based, thallium flux, high-throughput. B-score at 10 µM. 310,000 tested, 0.35% active. Potassium voltage-gated channel subfamily KQT member 1 (Homo sapiens), P51787. CHO-K1 KCNQ1, thallium flux FluxOR fluorescence; hits give high values;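 active = fluorescence ratio B-score, a plate-corrected score, at least three library SD, with initial intensity B-score within 5 SD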
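Material: CHO-K1 cells stably expressing KCNQ1. Medium: assay buffer for compound exposure, DMSO matched across wells. Reagent: K+/Tl+ depolarizing stimulus. Compound dosing: single-concentration screen. Times: 37 °C overnight plating, 90-min dark dye load, 20-min compound pretreatment. Technique: FluxOR Tl+ flux fluorescence.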
KCNK9 block – KCNK9 potassium channel inhibitors, primary screen, HEK293 cells, thallium flux | B-score at 10 µM | Potassium channel subfamily K member 9 (Homo sapiens), Q9NPC2 | FluxOR thallium flux fluorescence; hits give low values | 310,000 tested, 1.2% active;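 active = ratio B-score over 3 SD below the library mean, with starting fluorescence within 5 SD of its mean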;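 note: negative B-score means less thallium flux so channel inhibition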
Kir21 block – inhibitors of mouse Kir2.1 inward-rectifier potassium channel; AID 1672, 2009; 310,000 tested, 0.85% active; Inward rectifier potassium channel 2 (Mus musculus), P35561; B-score at 10 µM; HEK293-Kir2.1, FluxOR thallium flux fluorescence; hits give low values;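 active = fluorescence ratio B-score at or below minus 3 SD of library scores, with starting-brightness B-score within 2 SD, cut at about -4.2 in these data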;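 note: channel flux triggered by added potassium and thallium sulfate stimulus; B-score of peak minus minimum fluorescence over baseline after thallium stimulus; more negative B-score means stronger Kir2.1 block with less thallium influx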
Target sequence (P35561 whole entry, looked up): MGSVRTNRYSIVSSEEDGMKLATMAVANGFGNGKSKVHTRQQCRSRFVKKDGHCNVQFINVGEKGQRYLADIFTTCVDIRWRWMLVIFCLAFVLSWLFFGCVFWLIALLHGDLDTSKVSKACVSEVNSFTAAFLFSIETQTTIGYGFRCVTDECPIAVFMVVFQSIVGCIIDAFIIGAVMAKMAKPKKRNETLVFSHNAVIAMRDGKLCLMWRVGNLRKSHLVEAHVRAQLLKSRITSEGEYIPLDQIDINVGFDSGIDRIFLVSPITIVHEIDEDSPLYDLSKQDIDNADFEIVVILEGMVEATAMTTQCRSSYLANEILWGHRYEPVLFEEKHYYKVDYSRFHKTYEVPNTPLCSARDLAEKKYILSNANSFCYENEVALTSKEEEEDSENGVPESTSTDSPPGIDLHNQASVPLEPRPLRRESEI
KCNK3 inh – human KCNK3 channel inhibitors, primary screen, CHO cells, FluxOR thallium flux, B-score; Potassium channel subfamily K member 3 (Homo sapiens), O14649; FluxOR fluorescence; hits give low values; B-score at 10 µM; 340,000 tested, 0.84% active;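 active = B-score under library mean minus 4 SD, starting fluorescence ratio at most library mean plus 5 SD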;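 note: more negative B-score means stronger inhibition of thallium flux through KCNK3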
KCNK9 block conf – KCNK9 potassium channel inhibitors, confirmation, HEK293 cells, thallium flux, duplicate; FluxOR thallium flux fluorescence; 4,900 tested, 43% active; inhibition, % at 10 µM; shares compounds with KCNK9 block;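 active = thallium signal inhibited by more than 5 SD of the compound-free buffer control wells, on both duplicate plates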;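 note: 0% = assay buffer control wells without compound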
Kir21 sel – mouse Kir2.1 channel inhibition, confirmation, selectivity assay for KCNK9 modulator project, cell-based, HEK293, thallium flux. shares compounds with KCNK9 block. 4,900 tested, 4% active. inhibition, % at 10 µM. AID 492993, 2010. Kir2.1 cells, FluxOR thallium flux fluorescence;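 active = thallium signal drop more than 5 SD beyond the mean of the no-compound control wells, seen in both duplicate plates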;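 note: signal is fluorescence rise after thallium addition divided by baseline fluorescence; plate controls were assay buffer only for no effect and full block by chlorpromazine control for full effect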
HEK293 Tl ctr – thallium flux in non-induced HEK293 cells, confirmation, counter-screen for KCNK9 inhibitor project, cell-based, second counter screen, non-induced KCNK9-HEK293; shares compounds with KCNK9 block; FluxOR thallium flux; inhibition, % at 10 µM; 4,900 tested, 40% active;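 active = thallium signal drop beyond 5 SD of the untreated control mean, on both duplicate plates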;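 note: plate controls were buffer only IC0 wells for no effect and SID17386958 at its maximal inhibitory level for full effect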
KCNK3 confirm – retest of human KCNK3 channel inhibitors, confirmation, CHO cells, FluxOR thallium flux, triplicate. 2,400 tested, 99% active. shares compounds with KCNK3 inh. FluxOR fluorescence; 0% buffer, 100% carvedilol maximal block. ratio percent of control, % at 10 µM;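 active = ratio percent of control, averaged over triplicates, above buffer control mean plus 5 SD, cut at about 64% in these data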;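 note: ratio is the fluorescence rise from min to max over baseline after thallium stimulus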
KCNK3 noninduced – thallium flux inhibition in non-induced cells, primary screen, counter-screen for KCNK3 inhibitor project, cell-based, non-induced KCNK3 line, FluxOR thallium, triplicate. non-induced KCNK3 parental cells; hits give low values. thallium flux ratio (lower = more inhibition) at 10 µM. shares compounds with KCNK3 inh. 2,400 tested, 40% active;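 active = thallium flux ratio, averaged over three wells, more than 5 SD below the buffer control mean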;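 note: host cells are CHO cells without KCNK3 induction; ratio is peak minus trough fluorescence over baseline then normalized to buffer controls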
The depositor's hits bear a star; i = inactive; nt = no result shown.

SMILES | KCNQ1 block | hERG protect | KCNQ1 act | KCNK9 block | Kir21 block | KCNK3 inh | KCNK9 block conf | Kir21 sel | HEK293 Tl ctr | KCNK3 confirm | KCNK3 noninduced
COc1ccc(-c2nc3ccccc3[nH]2)cc1 | i | -4.4 | i | i | -0.7 | i | nt | nt | nt | nt | nt
Cc1ccc(/C(C#N)=C\c2ccc(N3CCOCC3)o2)cc1 | 9* | -16.2 | i | -12.2* | -0.68 | -15.4* | 57.0%* | i | 84.5%* | 167.7* | 0.0443*
CN(C)CCNc1ccc2ncn3c4ccc(O)cc4c(=O)c1c23 | nt | nt | nt | nt | nt | i | nt | nt | nt | nt | nt
Cc1cccc(OCC(=O)Nc2ccccc2N2CCCCC2)c1 | i | -9.7 | i | -9.92* | -0.49 | -9.91* | 77.0%* | i | 47.0%* | 98.3* | i
CC(=O)N1N=C2/C(=C/c3ccccc3)CCCC2C1c1ccccc1 (stereo unspecified) | i | -11.7 | i | i | -1.67 | -9.64* | nt | nt | nt | 103.3* | i
Cc1cc(C(=O)CSc2nnc(N)s2)c(C)n1Cc1cccs1 | i | -8.7 | i | i | 0.73 | i | nt | nt | nt | nt | nt
N#CC1=C(N)n2c(s/c(=C\c3cccs3)c2=O)=C(C#N)C1c1cccs1 (stereo unspecified) | i | -8.7 | i | -11.1* | 1.21 | -9.44* | 26.5%* | i | 39.0%* | 96.0* | 0.154*
Cc1sc(NC(=O)c2ccco2)c(C(=O)c2ccc(Cl)cc2)c1C | i | -8.7 | i | i | 1.31 | i | nt | nt | nt | nt | nt
CCC1CN(S(=O)(=O)c2cc(-c3cc(C)no3)ccc2OC)c2cc(C)ccc2O1 (stereo unspecified) | i | -16.9 | i | -10.8* | -1.31 | -10.5* | 36.0%* | i | 32.0%* | 121.0* | 0.155*
CCN1C(=O)/C(=C\N2CCN(C(=O)c3ccco3)CC2)SC1=S | i | -4.2 | i | i | -0.35 | i | nt | nt | nt | nt | nt
CCc1cccc(C)c1NC(=O)CN1CCN(S(=O)(=O)c2ccc(C(C)(C)C)cc2)CC1 | i | -15.2 | i | i | -0.06 | i | nt | nt | nt | nt | nt
Cc1nn(-c2ccccc2)c(Cl)c1/C=N/NC(=O)c1ccccc1F | i | -25.9 | i | -14.4* | 0.6 | -11.1* | 57.0%* | i | 23.5%* | 101.0* | i
CC(Nc1nc(-c2ccccc2)nc2ccccc12)c1ccccc1 (stereo unspecified) | i | -19.8 | i | -8.94* | 0.45 | -11.2* | i | i | 36.0%* | 102.3* | i
Clc1nc(-c2ccccc2)cc(-c2ccc(Br)cc2)n1 | 6* | -15.9 | i | -12.4* | -1.37 | -9.8* | 55.0%* | i | 51.0%* | 103.3* | i
CC(C)(C)c1cc(OC(=O)c2ccccc2F)ccc1O | i | -4.0 | i | -10.4* | -2.22 | i | 33.5%* | i | 39.0%* | 100.3* | i
CCc1nc(SCC(=O)Nc2nnc(CC)s2)c2c(C)c(C)sc2n1 | i | -1.1 | i | i | 1.41 | i | nt | nt | nt | nt | nt
COC(=O)c1ccccc1SC(CC(=O)c1ccccc1)c1ccc(F)cc1 (stereo unspecified) | i | -12.7 | i | -13.1* | 0.71 | i | 49.0%* | i | 55.5%* | 114.3* | i
COC(=O)[C@]1(C)N[C@H](c2ccc(-c3cccc(Cl)c3)cc2)[C@@H]2C(=O)N(C)C(=O)[C@@H]21 | nt | nt | nt | nt | nt | i | nt | nt | nt | nt | nt
Cc1cc(NC(=S)N(CCN2CCCCC2)Cc2ccco2)ccc1Cl | i | -12.7 | i | -8.19* | 1.67 | -11.4* | 25.0%* | i | 27.5%* | 108.0* | i
O=C(c1ccc(F)cc1)N1CCN(c2cc(N3CCCCC3)c(F)cc2[N+](=O)[O-])CC1 | i | -7.6 | i | i | -0.49 | i | i | i | i | nt | nt
CCCCSc1nnc2c(n1)OC(C(=O)c1ccccc1)Nc1ccccc1-2 (stereo unspecified) | i | -16.3 | i | i | -0.47 | nt | nt | nt | nt | nt | nt
Cc1ccc(CSCCNC(=O)CSCc2ccc([N+](=O)[O-])cc2)cc1 | i | -5.9 | i | i | -0.92 | i | i | i | i | nt | nt
CCC(NC(=O)c1ccccc1NC(=O)c1ccccc1)C(=O)NNC(=O)c1cccnc1 (stereo unspecified) | i | -6.7 | i | i | 2.04 | i | nt | nt | nt | nt | nt
CCOc1ccccc1NC(=O)C(Sc1ccccc1)c1ccccc1 (stereo unspecified) | i | -15.9 | i | -8.38* | 2.83 | -8.71* | i | i | 40.0%* | 95.3* | 0.155*
N#C/C(=C/c1ccc(Sc2nc3ccccc3[nH]2)o1)c1cccc(F)c1 | 13* | -15.3 | i | i | 0.68 | -9.76* | i | i | i | 122.0* | i
COc1cc(/C=C2\C(=N)N3N=C(S(C)(=O)=O)SC3=NC2=O)ccc1OCCOc1ccc(C)cc1 | 10* | 0.1 | i | i | 0.01 | -9.06* | i | i | i | 75.3* | 0.158*
O=C(OCc1ccc(Cl)cc1)c1cccnc1Cl | i | -3.2 | i | i | 0.73 | i | nt | nt | nt | nt | nt
CCOC(=O)C1CCCN(Cc2cc(Br)c(OC)cc2OC)C1 (stereo unspecified) | i | -12.2 | i | i | -0.74 | i | i | i | i | nt | nt

Bioassay records as filed in PubChem.
